What is called IC50 is the concentration that inhibits the measured activity by half. A low value points to inhibition by little substance.

In ChEMBL document CHEMBL1149207, “Non-nucleoside inhibitors of the hepatitis C virus NS5B polymerase: discovery of benzimidazole 5-carboxylic amide derivatives with low-nanomolar potency” (Bioorg Med Chem Lett, 2004) one finds IC50 data, which are given here for 31 compounds.

The target in this test is RNA-directed RNA polymerase (Hepacivirus hominis, UniProt O39930). The experiment in a line: Concentration required for inhibiting hepatitis C virus NS5B RNA polymerase activity. An outline of the steps: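 HCV NS5B polymerase IC50; each value is the mean of at least duplicate experiments, run on two separate weighings of compound.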
Chain of RNA-directed RNA polymerase (O39930 whole entry): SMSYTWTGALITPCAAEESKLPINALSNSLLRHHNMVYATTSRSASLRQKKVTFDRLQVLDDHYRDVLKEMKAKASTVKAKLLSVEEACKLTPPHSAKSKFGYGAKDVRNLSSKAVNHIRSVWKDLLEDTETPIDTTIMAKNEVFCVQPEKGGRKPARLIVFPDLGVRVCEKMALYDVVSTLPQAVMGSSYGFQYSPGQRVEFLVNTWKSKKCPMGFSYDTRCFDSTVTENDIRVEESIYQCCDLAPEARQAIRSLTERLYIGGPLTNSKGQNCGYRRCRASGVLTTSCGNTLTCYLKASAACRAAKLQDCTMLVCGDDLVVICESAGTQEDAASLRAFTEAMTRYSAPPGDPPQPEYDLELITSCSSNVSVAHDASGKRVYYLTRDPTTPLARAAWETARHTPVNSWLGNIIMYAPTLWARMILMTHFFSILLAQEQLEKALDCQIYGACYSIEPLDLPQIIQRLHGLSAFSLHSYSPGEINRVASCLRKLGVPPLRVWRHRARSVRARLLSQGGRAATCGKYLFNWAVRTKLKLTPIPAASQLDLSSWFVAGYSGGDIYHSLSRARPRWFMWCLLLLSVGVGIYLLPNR
`Nc1ccc2[nH]cc(C[C@H](NC(=O)c3ccc4c(c3)nc(-c3ccoc3)n4C3CCCCC3)C(=O)O)c2c1` came in with an IC50 of 0.09 µM.
With `O=C(O)c1ccc2[nH]cc(C[C@H](NC(=O)c3ccc4c(c3)nc(-c3ccoc3)n4C3CCCCC3)C(=O)O)c2c1`, it took 0.02 µM to reach half-maximal inhibition (IC50). Compared with the last compound, the IC50 is about 4.5-fold lower.
On to `O=C(N[C@@H](Cc1c[nH]c2ccc([N+](=O)[O-])cc12)C(=O)O)c1ccc2c(c1)nc(-c1ccoc1)n2C1CCCCC1`, for which the IC50 amounted to 2 µM.
With `O=C(O)COc1ccc2[nH]cc(C[C@H](NC(=O)c3ccc4c(c3)nc(-c3ccoc3)n4C3CCCCC3)C(=O)O)c2c1`, the IC50 was 0.019 µM.
Regarding `O=C(N[C@@H](Cc1c[nH]c2ccccc12)C(=O)O)c1ccc2c(c1)nc(-c1ccoc1)n2C1CCCCC1`, inhibition was half-maximal at 0.4 µM (IC50).
Compound `COc1ccc([C@H](NC(=O)c2ccc3c(c2)nc(-c2ccoc2)n3C2CCCCC2)C(=O)O)cc1OC` displayed an IC50 of 0.4 µM.
In the case of `CC(=O)Nc1ccc2[nH]cc(C[C@H](NC(=O)c3ccc4c(c3)nc(-c3ccoc3)n4C3CCCCC3)C(=O)O)c2c1`, the IC50 is 0.06 µM.
In turn, `COc1ccc2[nH]cc(C[C@H](NC(=O)c3ccc4c(c3)nc(-c3ccoc3)n4C3CCCCC3)C(=O)O)c2c1` showed an IC50 of 0.4 µM.
The compound `O=C(N[C@@H](Cc1c[nH]c2ccccc12)C(=O)O)c1ccc2c(c1)nc(-c1ccccn1)n2C1CCCCC1` came in with an IC50 of 1.9 µM.
Under `CS(=O)(=O)Nc1ccc2[nH]cc(C[C@H](NC(=O)c3ccc4c(c3)nc(-c3ccoc3)n4C3CCCCC3)C(=O)O)c2c1` stands 0.12 µM; under `Cc1[nH]c2ccc(O)cc2c1C[C@H](NC(=O)c1ccc2c(c1)nc(-c1ccoc1)n2C1CCCCC1)C(=O)O`, 0.46 µM.
For the compound `O=C(N[C@@H](Cc1ccc(O)cc1)C(=O)O)c1ccc2c(c1)nc(-c1ccccn1)n2C1CCCCC1`, 1.5 µM corresponded to half-maximal inhibition (IC50). Against the preceding compound, the IC50 is about 3.3-fold higher.
The compound `NC(=O)c1ccc2[nH]cc(C[C@H](NC(=O)c3ccc4c(c3)nc(-c3ccoc3)n4C3CCCCC3)C(=O)O)c2c1` registered an IC50 of 0.037 µM.
`O=C(N[C@@H](Cc1ccccc1)C(=O)O)c1ccc2c(c1)nc(-c1ccccn1)n2C1CCCCC1`: the IC50 was 7 µM.
In turn, `COc1ccc([C@H](C)NC(=O)c2ccc3c(c2)nc(-c2ccccn2)n3C2CCCCC2)cc1OC` came in with an IC50 of 12 µM.
`O=C(N[C@@H](Cc1c[nH]c2ccc(F)cc12)C(=O)O)c1ccc2c(c1)nc(-c1ccoc1)n2C1CCCCC1` gave an IC50 of 2.9 µM.
The compound `O=C(N[C@@H](Cc1c[nH]c2ccc(O)cc12)C(=O)O)c1ccc2c(c1)nc(-c1ccoc1)n2C1CCCCC1` had an IC50 of 0.05 µM.
Consider `O=C(N[C@@H](Cc1c[nH]c2ccc(C3N=NN=N3)cc12)C(=O)O)c1ccc2c(c1)nc(-c1ccoc1)n2C1CCCCC1`, for which the IC50 turned out to be 0.015 µM.
In turn, `O=C(NCCc1c[nH]c2ccc(O)cc12)c1ccc2c(c1)nc(-c1ccoc1)n2C1CCCCC1` displayed an IC50 of 1.5 µM.
Compound `O=C(N[C@@H](Cc1ccccc1)C(=O)O)c1ccc2c(c1)nc(-c1ccoc1)n2C1CCCCC1` showed an IC50 of 4 µM.
Under `CC(C)(Oc1ccc2[nH]cc(C[C@H](NC(=O)c3ccc4c(c3)nc(-c3ccoc3)n4C3CCCCC3)C(=O)O)c2c1)C(=O)O` stands 0.1 µM; under `Cc1ccc2[nH]cc(C[C@H](NC(=O)c3ccc4c(c3)nc(-c3ccoc3)n4C3CCCCC3)C(=O)O)c2c1`, 2.2 µM.
In turn, `COc1ccc(CNC(=O)c2ccc3c(c2)nc(-c2ccccn2)n3C2CCCCC2)cc1OC` displayed an IC50 of 7 µM.
For `COc1ccc([C@@H](C)NC(=O)c2ccc3c(c2)nc(-c2ccccn2)n3C2CCCCC2)cc1OC`, the IC50 was 3 µM.
Take `O=C(O)C(=O)Nc1ccc2[nH]cc(C[C@H](NC(=O)c3ccc4c(c3)nc(-c3ccoc3)n4C3CCCCC3)C(=O)O)c2c1`: the IC50 came to 0.008 µM.
For `O=C(N[C@H](Cc1c[nH]c2ccc(O)cc12)C(=O)O)c1ccc2c(c1)nc(-c1ccoc1)n2C1CCCCC1`, the midpoint of inhibition, the IC50, lay at 0.7 µM.
As for `O=C(N[C@@H](Cc1c[nH]c2ccc(O)cc12)C(=O)O)c1ccc2c(c1)nc(-c1ccccn1)n2C1CCCCC1`, the IC50 is 0.14 µM.
Consider `O=C(N[C@@H](Cc1ccc(O)cc1)C(=O)O)c1ccc2c(c1)nc(-c1ccoc1)n2C1CCCCC1`, for which the IC50 stood at 0.4 µM. This IC50 lies about 2.9-fold higher than the previous one.
As to `O=C(N[C@@H](Cc1c[nH]c2ccc(NS(=O)(=O)C(F)(F)F)cc12)C(=O)O)c1ccc2c(c1)nc(-c1ccoc1)n2C1CCCCC1`, the midpoint of inhibition, the IC50, lay at 0.15 µM.
With `Cn1cc(C[C@@H](NC(=O)c2ccc3c(c2)nc(-c2ccoc2)n3C2CCCCC2)C(=O)O)c2cc(O)ccc21`, 0.16 µM corresponded to half-maximal inhibition (IC50). The IC50 values of the last two compounds are within 1.5-fold of each other.
In turn, `COc1ccc([C@H](NC(=O)c2ccc3c(c2)nc(-c2ccccn2)n3C2CCCCC2)C(=O)O)cc1OC` registered an IC50 of 2 µM.
